Test system: MS2 coat protein
Assay: apparent Kd, MS2 coat protein; higher = weaker binding; RNA-MaP array; FMN 200 µM where present
Procedure, shortened: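 Designs were transcribed by stalled E. coli RNA polymerase on Illumina sequencing-chip clusters. They were titrated with SNAP-549-labelled MS2 coat protein from 0.7 or 1.5 nM, doubling to 3 µM, in 100 mM Tris-HCl pH 7.5, 80 mM KCl, 4 mM MgCl2, BSA, DTT, yeast tRNA and Tween-20, without and then with constant ligand. The apparent Kd is the median of filtered per-cluster fits after normalisation of green signal to red-channel RNA signal and control-cluster median Fmax.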

[1] = designed as: ON switch for flavin mononucleotide, no ligand
[2] = ligand present: flavin mononucleotide, designed as: ON switch for flavin mononucleotide
[3] = designed as: OFF switch for flavin mononucleotide, no ligand
[4] = ligand present: flavin mononucleotide, designed as: OFF switch for flavin mononucleotide

Sequence	apparent Kd [1] [nM]	apparent Kd [2] [nM]	apparent Kd [3] [nM]	apparent Kd [4] [nM]
ACUAGAUGCGUGAAAUAACACAUGAGGAUCACCCAUGUGACGCAGGAUAUAACCAGAUCAGAAAGUUAGAAGGGUGAGCACGCA	60.8	31.8	–	–
GGUGCUGUGUAGAAGGCAGAUCUGAUUCAGAUCUGAGGAUAUACAUGAGGAUCACCCAUGUUAAGCACCAGCACGAGAGUGCAA	–	–	5.8	8.54
UUUUUGUCAGGAUAUGACUAGAUGCACGUUAGUGUAUUUACUUAGAAGGGACAUGAGGAUCACCCAUGUAUUCC	–	–	30.7	26.7
AUUAUUGACGUAGGAUAUUCUUACAUGAGGAUCACCCAUGUUAUUUGGGAACUAGGAAUAUUUUAGAAGAAGGACGUUGUUAAA	230	173	–	–
UUUUAACAUGAGGAUCACCCAUGUGAGGAUAUCGAAAUUUAUAUUAAUAUUAAUUUUACGAGAAGGCACAUUUU	–	–	112	100
AGGAAGUGAGGAUAUGCAGUGGCUAGUAGACGCUAGCACUUGUAGAAGGCACAUGAGGAUCACCCAUGUUUAAA	–	–	31.9	36.9
AGUUGAAAUACAGGAUAUAUAUUAUUUUUAUUUAUAGAAGGGUAAUCACAUGAGGAUCACCCAUGUAUAUACGAGGAAGAAGAG	292	263	–	–
AACAGCUCGUCAGGAUAUAUUUUCCUUUUAUGUAUUUAUGUACAUGAGGAUCACCCAUGUUGUUUGUAGAAGGGACGAGCUGAA	–	–	27.5	35.7
AUCGGAAUGUAGAAGGGUGACAUGAGGAUCACCCAUGUACAAAUGCGUUUUUCGGUAAUUGAUCCACAGGAUAUACUGUCCGAG	1080	794	–	–
GCCAACGCAUGAGGAUAUGCUCCCGUUUCGGGAGCAGAAGGCAUGUCAUAAGACAUGAGGAUCACCCAUGUAGUUAAGAUGGCA	474	20.1	–	–
ACUUCACAUGAGGAUCACCCAUGUGAGGAUAUCGUCGAGGAUGUAAUGCCAUCCGUGGCGAGAAGGCGCAUGGU	–	–	29.9	77.7
CGUAGUCCGUAGAAGGGUGACAUGAGGAUCACCCAUGUGCGAGCCGAGGGAGUCAGCGGCUCGCCACAGGAUAUACGGAGCACG	44.5	52.9	–	–
AUUAUUAUAUUAUACAUGAGGAUCACCCAUGUUAUAAGUCAUGAGGAUAUGGUAUUGUAGUUAUUCCAGAAGGCAUUUAACUUA	11.4	7.05	–	–
AUACACUUUCGAGGAUAUCGGUGAUAAAUUUUACGAGAAGGCGAUAAAAGAUAUAAUCUUAUAUACAUGAGGAUCACCCAUGUU	27.3	25.1	–	–
CGACAUUACACAGGAUAUCCUCGACUUUGUCGAGGAGAAGGGUGUAAACAUGAGGAUCACCCAUGUAUAAUGUCGAAAUAUAAU	221	28.9	–	–
AGUGGUGAGCAAGGAUAUCGCCACUGCGUGACCUCACAACGGAUACAUGAGGAUCACCCAUGUGGCGAGAAGGUGCGGGAACGG	–	–	28.1	36.9
AAAGCCAACGAAGGAUAUACAAACAUGAGGAUCACCCAUGUGUCUUUCGUGUAACUGGAAUUCGGGUAGAAGGUCGUUGACAUA	–	–	14.9	21.7
CGGCUACCCAGUAUGGGUAUUUUUACAGAAGGCCAGGCACAUGAGGAUCACCCAUGUCAAGUUUUGGAGGAUAUGUUAGUGUCG	5.58	4.25	–	–
UGUAUUAAUGGAGGAUAUCGAUAUCAAACAUGAGGAUCACCCAUGUUGAGGAUCACCCAUGUCCAUGAGAAGGCUGGCGUACUU	30.4	29.2	–	–
UUUAACAGAGGAUAUGCGAAUAAAUAAAACUUUUUUUUUUAACAUGAGGAUCACCCAUGUAGAAGGCUGAUUUU	–	–	45.7	47.7
GGUCCGCACUAGAAGGGUGACAUGAGGAUCACCCAUGUGCACUUCCGCUCUUAGCGGAAAGUGCCACAGGAUAUAGUGUGGAUU	80.6	20.3	–	–
CUGAUGUUAGGAUAUCAGGUUGUGCGCGAAGGCGGGCGGCAUGAGAAGGAACAUGAGGAUCACCCAUGUGACGA	–	–	29.4	85
AUCCGGCGUGUAGGAUAUGGAUCCGAUUAGGAUCCAGAAGGACAUGAGGAUCACCCAUGUACAUGUAAACAGUCAUCACCGGAA	–	–	10.2	49.4
GUGUACGGAGGAUAUAUGUGGUGAGCAUACGCUCAAGCUUCACAUGAGGAUCACCCAUGUAGAAGGCUGUGCAC	–	–	210	150
UGUCCAUAGCAGAAGGACAUGAGGAUCACCCAUGUAAUAAAACAUCCAAAUGUAGGAUAUGCUAUGGACUAAGAGCGAAAGCUC	–	–	28.9	606
AAUGUACUCGGAGGAUAUCCCACAUGAGGAUCACCCAUGUGGGUCACUGAUUCUCGUAUCGUCCGGGAGAAGGCCGAGAACUGA	–	–	34.6	111
GGAUAGGACACAGGAUAUACGUGCUAGAGAUACUAGCAAAAUUUCCUCACAUGAGGAUCACCCAUGUAGAAGGCUGUCCUAUCG	–	–	6.15	5.95
UUUCUACAUGAGGAUCACCCAUGUCAACAAAGUCGAGGAUAUGGGCAUAUUAUCUUAUUUCCAGAAGGCGAUUUCU	145	29.5	–	–
